In brackets after ≈: the same amount, converted by molar mass. Activity calls are given as the source filed them. No cut-off for these calls is given here.
Assays:
[1] = tested on: Penicillium oxalicum; assay: Antimicrobial activity against Penicillium oxalicum at 10 ug; type: functional; conditions: for zone of inhibition at 10 µg/disc: read-out: IZ
Summary of the method: (§1)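 Direct bioautography: each compound is spotted onto TLC plates and the solvent evaporated. The test organism is then grown directly on the plate. Growth inhibition is scored at the spot as active (+) or very active (++). Where a number is given, it is the radius in mm of the inhibition zone around the spot.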

[2] = tested on: Penicillium oxalicum; assay: Antimicrobial activity against Penicillium oxalicum at 1 ug; type: functional; conditions: for zone of inhibition at 1 µg/disc: read-out: IZ; summary of the method: as §1
[3] = tested on: Escherichia coli; assay: Antimicrobial activity against Escherichia coli at 5 ug; type: functional, organism-based; summary of the method: as §1
[4] = tested on: Monocyte; assay: Inhibition of IL1 biosynthesis in human monocytes; type: functional, cell-based
[5] = tested on: Penicillium oxalicum; assay: Antimicrobial activity against Penicillium oxalicum at 0.01 ug; type: functional; summary of the method: as §1
[6] = tested on: HT-1080; assay: Cytotoxicity against human HT1080 cells; type: functional; conditions: read-out: ED50 (the source's name)
[7] = Inhibition of PKC
[8] = tested on: Escherichia coli; assay: Antimicrobial activity against Escherichia coli at 10 ug; type: functional, organism-based; summary of the method: as §1
[9] = tested on: ZR-75-1; assay: Cytotoxicity against human ZR-75-1 cells; type: functional; conditions: read-out: ED50 (the source's name)
[10] = tested on: Monocyte; assay: Inhibition of LPS-stimulated IL1 production in human monocytes; type: functional, cell-based
[11] = tested on: Penicillium oxalicum; assay: Antimicrobial activity against Penicillium oxalicum at 0.1 ug; type: functional; conditions: for zone of inhibition at 0.1 µg/disc: read-out: IZ; summary of the method: as §1
[12] = tested on: Escherichia coli; assay: Antimicrobial activity against Escherichia coli at 0.1 ug; type: functional, organism-based; summary of the method: as §1
[13] = tested on: A-431; assay: Cytotoxicity against human A431 cells; type: functional; conditions: read-out: ED50 (the source's name)
[14] = Cytotoxicity against human BCA1 cells; type: functional; conditions: read-out: ED50 (the source's name)
[15] = tested on: Penicillium oxalicum; assay: Antimicrobial activity against Penicillium oxalicum at 5 ug; type: functional; conditions: for zone of inhibition at 5 µg/disc: read-out: IZ; summary of the method: as §1
[16] = tested on: Micrococcus luteus; assay: Antimicrobial activity against Micrococcus luteus at 10 ug; type: functional, organism-based; summary of the method: as §1
[17] = tested on: P388; assay: Cytotoxicity against mouse P388 cells; type: functional; conditions: read-out: ED50 (the source's name)
[18] = Cytotoxicity against human U373 cells; type: functional, U-373MG ATCC; conditions: U373 MG, read-out: ED50 (the source's name)
[19] = tested on: Bacillus subtilis; assay: Antimicrobial activity against Bacillus subtilis at 10 ug; type: functional, organism-based; summary of the method: as §1
[20] = tested on: Bacillus subtilis; assay: Antimicrobial activity against Bacillus subtilis at 1 ug; type: functional, organism-based; summary of the method: as §1
[21] = tested on: Bacillus subtilis; assay: Antimicrobial activity against Bacillus subtilis at 5 ug; type: functional, organism-based; summary of the method: as §1
[22] = tested on: Escherichia coli; assay: Antimicrobial activity against Escherichia coli at 1 ug; type: functional, organism-based; summary of the method: as §1
[23] = tested on: LNCaP; assay: Cytotoxicity against human LNCAP cells; type: functional; conditions: read-out: ED50 (the source's name)
[24] = tested on: Plasmodium falciparum; assay: Antimalarial activity against chloroquine-sensitive Plasmodium falciparum D6 at 10 ug/ml; type: functional
[25] = tested on: Micrococcus luteus; assay: Antimicrobial activity against Micrococcus luteus at 5 ug; type: functional, organism-based; summary of the method: as §1
[26] = Cytotoxicity against human Col1 cells; type: functional; conditions: read-out: ED50 (the source's name)
[27] = tested on: KB; assay: Cytotoxicity against vinblastine-sensitive human KB cells; type: functional; conditions: read-out: ED50 (the source's name)
[28] = tested on: KB; assay: Cytotoxicity against human KB cells; type: functional; conditions: read-out: ED50 (the source's name)
[29] = Cytotoxicity against human MEL-2 cells; type: functional; conditions: MEL2, read-out: ED50 (the source's name)
[30] = tested on: Micrococcus luteus; assay: Antimicrobial activity against Micrococcus luteus at 1 ug; type: functional, organism-based; summary of the method: as §1
[31] = tested on: KB; assay: Cytotoxicity against vinblastine-resistant human KB cells; type: functional; conditions: read-out: ED50 (the source's name)
Summary of the method: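 The vinblastine-resistant KB-V1 line was tested both with and without added vinblastine in the cultured tumour-cell cytotoxicity panel. Results are reported as ED50.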

[32] = tested on: Lu1; assay: Cytotoxicity against human Lu1 cells; type: functional; conditions: read-out: ED50 (the source's name)
[33] = tested on: Mycobacterium tuberculosis; assay: Antimycobacterial activity against Mycobacterium tuberculosis at 128 uM; type: functional, organism-based
[34] = Inhibition of TK assessed as residual activity at 200 ug/ml
Summary of the method: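 The enzyme was tyrosine kinase p56lck, with test compounds at 200 μg/mL. The read-out is the remaining enzyme activity.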

[35] = biological target: Human immunodeficiency virus type 1 reverse transcriptase (Human immunodeficiency virus 1) (UniProt Q72547); assay: Inhibition of HIV1 RT at 200 uM
Summary of the method: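 HIV-1 reverse transcriptase inhibition was measured in an ELISA-based system.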

[36] = tested on: Bacillus subtilis; assay: Antimicrobial activity against Bacillus subtilis at 0.1 ug; type: functional, organism-based; summary of the method: as §1
[37] = tested on: Mycobacterium avium; assay: Antimycobacterial activity against Mycobacterium avium at 128 uM; type: functional, organism-based
[38] = tested on: Micrococcus luteus; assay: Antimicrobial activity against Micrococcus luteus at 0.1 ug; type: functional, organism-based; summary of the method: as §1
[39] = tested on: Penicillium oxalicum; assay: Antimicrobial activity against Penicillium oxalicum at 0.8 ug; type: functional; conditions: read-out: IZ; summary of the method: as §1
[40] = tested on: Penicillium oxalicum; assay: Antimicrobial activity against Penicillium oxalicum at 1.6 ug; type: functional; conditions: read-out: IZ; summary of the method: as §1

Compound: CCCCC1=C(Br)C(=C(Br)Br)OC1=O
- zone of inhibition at 10 µg/disc [1]: 11 mm
- zone of inhibition at 1 µg/disc [2]: 8 mm
- Activity [3]: Active
- IC50 [4]: 3000 nM
- Activity [5]: inactive
- EC50 [6]: > 20 µg/mL
- IC50 [7]: ≥ 200 µM
- Activity [8]: Active
- EC50 [9]: 8.6 µg/mL (≈ 22.1 µM)
- IC50 [10]: 1800 nM
- zone of inhibition at 0.1 µg/disc [11]: 1 mm
- Activity [12]: inactive
- EC50 [13]: 10.5 µg/mL (≈ 27 µM)
- EC50 [14]: 6.4 µg/mL (≈ 16.5 µM)
- zone of inhibition at 5 µg/disc [15]: 13 mm
- Activity [16]: Active
- EC50 [17]: > 5 µg/mL
- EC50 [18]: > 20 µg/mL
- Activity [19]: Active
- Activity [20]: inactive
- Activity [21]: Active
- Activity [22]: inactive
- EC50 [23]: 9.3 µg/mL (≈ 23.9 µM)
- Activity [24]: >50%
- Activity [25]: Active
- EC50 [26]: 12.4 µg/mL (≈ 31.9 µM)
- EC50 [27]: > 20 µg/mL
- EC50 [28]: > 20 µg/mL
- EC50 [29]: 4.2 µg/mL (≈ 10.8 µM)
- Activity [30]: inactive
- EC50 [31]: > 20 µg/mL

Compound: CCC[C@@H](O)C1=C(Br)/C(=C/Br)OC1=O
- zone of inhibition at 10 µg/disc [1]: 27 mm
- zone of inhibition at 1 µg/disc [2]: 20 mm
- Activity [3]: Active
- IC50 [4]: 1500 nM
- Activity [5]: inactive
- EC50 [32]: 0.3 µg/mL (≈ 0.92 µM)
- IC50 [7]: 76 µM
- Activity [8]: Active
- Activity [33]: inactive
- EC50 [9]: < 0.1 µg/mL
- IC50 [10]: 600 nM
- zone of inhibition at 0.1 µg/disc [11]: 6 mm
- zone of inhibition at 5 µg/disc [15]: 26 mm
- Activity [16]: Active
- Activity [34]: 3.4%
- Activity [19]: Active
- Activity [20]: Active
- Activity [21]: Active
- Activity [22]: Active
- Activity [35]: inactive
- Activity [36]: Active
- EC50 [23]: 0.2 µg/mL (≈ 0.614 µM)
- Activity [24]: >50%
- Activity [25]: Active
- EC50 [27]: 3.4 µg/mL (≈ 10.4 µM)
- EC50 [28]: 0.4 µg/mL (≈ 1.23 µM)
- IC50 [37]: 350 µM
- Activity [30]: Active
- Activity [38]: inactive
- EC50 [31]: 0.1 µg/mL (≈ 0.307 µM)

Compound: Clc1ccc(COC(Cn2ccnc2)c2ccc(Cl)cc2Cl)c(Cl)c1 (stereo not drawn) [MICONAZOLE]
- zone of inhibition at 0.8 µg/disc [39]: 3 mm
- zone of inhibition at 1.6 µg/disc [40]: 5 mm

Compound: CCC[C@@H](OC(C)=O)C1=C(Br)[C@@](CI)(OC)OC1=O
- Activity [1]: inactive
- Activity [2]: inactive
- Activity [3]: inactive
- EC50 [32]: > 20 µg/mL
- Activity [8]: inactive
- Activity [33]: inactive
- EC50 [9]: 7.9 µg/mL (≈ 17.7 µM)
- Activity [11]: inactive
- Activity [12]: inactive
- Activity [15]: inactive
- Activity [16]: Active
- Activity [19]: inactive
- Activity [20]: inactive
- Activity [21]: inactive
- Activity [22]: inactive
- Activity [35]: inactive
- Activity [36]: inactive
- EC50 [23]: 12.9 µg/mL (≈ 28.9 µM)
- Activity [24]: >50%
- Activity [25]: Active
- EC50 [27]: 4.1 µg/mL (≈ 9.17 µM)
- EC50 [28]: 2.4 µg/mL (≈ 5.37 µM)
- IC50 [37]: 350 µM
- Activity [30]: inactive
- Activity [38]: inactive
- EC50 [31]: 7.1 µg/mL (≈ 15.9 µM)

Compound: CCC[C@@H](OC(C)=O)C1=C(Br)/C(=C/Br)OC1=O
- zone of inhibition at 10 µg/disc [1]: 16 mm
- zone of inhibition at 1 µg/disc [2]: 11 mm
- Activity [3]: inactive
- IC50 [4]: 3000 nM
- Activity [5]: inactive
- EC50 [32]: 1.7 µg/mL (≈ 4.62 µM)
- IC50 [7]: 67 µM
- Activity [8]: Active
- Activity [33]: inactive
- EC50 [9]: 1.6 µg/mL (≈ 4.35 µM)
- IC50 [10]: 1300 nM
- zone of inhibition at 0.1 µg/disc [11]: 7 mm
- Activity [12]: inactive
- zone of inhibition at 5 µg/disc [15]: 15 mm
- Activity [16]: Active
- Activity [19]: Active
- Activity [20]: Active
- Activity [21]: Active
- Activity [22]: inactive
- Activity [35]: inactive
- EC50 [23]: 0.5 µg/mL (≈ 1.36 µM)
- Activity [24]: >50%
- Activity [25]: Active
- EC50 [27]: 2.1 µg/mL (≈ 5.71 µM)
- EC50 [28]: 0.8 µg/mL (≈ 2.17 µM)
- IC50 [37]: 350 µM
- Activity [30]: Active
- Activity [38]: inactive
- EC50 [31]: 1 µg/mL (≈ 2.72 µM)

From ChEMBL document CHEMBL1158040, “Biological activities and 3D QSAR studies of a series of Delisea pulchra (cf. fimbriata) derived natural products” (J Nat Prod, 2006)
